Assay outcomes as filed in PubChem.
Only some compounds are listed: those with a hit (about 5.6% of all), similar ones and a draw of the others.
UPR XBP1 act: adaptive UPR (XBP1) activation; AID 463104; CHO-XBP1 luciferase reporter, IRE1-XBP1 UPR activation, luminescence; percent of tunicamycin response, DMSO as zero; hit rate 0.33% among 330,000; activation, % at 20 µM;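 active = versus positive control, 20 µM dose yields 30% or more activation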
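Material: CHO-XBP1 cells stably carrying IRE1-XBP1-driven luciferase reporter / Amount: 1000 cells per well / Compound: 20 µM, 1% DMSO / Times: 6 h treatment, 37 °C / Detection: luciferase luminescence / Measure: % activation of reporter signal versus tunicamycin and DMSO controls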
NR3A LBD binder: NR3A (human) ligand-binding domain modulation | NR3A LBD differential scanning fluorimetry, Tm shift; 0% = protein alone, 100% = glycine-bound protein | Tm shift relative to glycine control, % at 25 µM | hit rate 2.5% among 340,000 | AID 1259313;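 active = melting temperature shift of at least 10% of the positive control shift, at one fixed dose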
CHOP UPR activ: activators of apoptotic arm of unfolded protein response (CHOP); CHO-CHOP luciferase reporter, UPR activation, luminescence; percent of tunicamycin response over DMSO baseline; activation, % at 10 µM; hit rate 0.34% among 330,000;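 active = at 10 µM dose, activation of 40% or more, normalized to positive control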
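Test system: CHO-CHOP cells, stable luciferase reporter of PERK-eIF2a-CHOP signalling | Quantity: 500 CHO-CHOP cells per well | Buffer or medium: F12 plus 10% serum | Compound dosing: 10 µM single point, 0.5% DMSO | Schedule: 6 h compound treatment, 37 °C | Signal: Luciferase luminescence | Control set: Tunicamycin high control, DMSO low control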
aDG glyco act: increases alpha dystroglycan glycosylation; activation, % at 10 µM; AID 624168; hit rate 0.22% among 360,000; Pro5-aDG cells, alpha-DG glycosylation AlphaScreen (IIH6); 0% Pro5, 100% B10-LARGE cell signal;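 active = activation of at least 8% versus controls, or a plate z-score of at least 8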;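 also: Pro5 are CHO cells carrying HIG-tagged alpha-DG that lacks glycosylation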
CHOP inhibitor: CHOP inhibition in unfolded protein response; CHO-K1 CHOP-promoter luciferase, tunicamycin-induced, 15-18 h; inhibition, % at 10 µM; hit rate 3.8% among 220,000; AID 2732;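 active = compounds that reduced the stress-induced luciferase reporter signal by more than about 70% of percent inhibition, limit read from the data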
MPTP inh: permeability transition pore inhibition; hit rate 1.4% among 360,000; isolated mouse mitochondria, Ca2+ swelling absorbance, 30 min; inhibition, % at 10 µM;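 active = inhibition of 50% or more, scaled per plate between neutral and stimulator controls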
A number is an active result; - = inactive; . = not tested or not shown.

SMILES	UPR XBP1 act	NR3A LBD binder	CHOP UPR activ	aDG glyco act	CHOP inhibitor	MPTP inh
CCOC(=O)N1CCN(c2nc(-c3cccc(OC)c3)cc(C(F)(F)F)n2)CC1	-	-	-	-	-	-
NCCNS(=O)(=O)c1cccc2cnccc12	.	.	.	.	-	.
Fc1ccccc1N1CCN(Cc2nc(-c3ccc(Cl)cc3Cl)no2)CC1	-	20	-	-	-	-
COc1ccc(OCCSc2ncccn2)cc1	-	-	-	-	-	-
O=C(NC1CC2CCCC(C1)N2C(=O)Nc1ccc(Cl)c(C(F)(F)F)c1)C1CC1 (centres undefined)	-	-	-	-	-	-
O=C(NC(=S)Nc1ccc(NC(=O)c2ccccc2)cc1)c1ccc(F)cc1	-	20	-	-	.	-
O=C(CN1CCN(C/C=C/c2ccccc2)CC1)NCc1ccccc1	-	-	-	-	-	-
O=C(Nc1cccc(Br)c1)c1ccc2nc(N3C(=O)CCC3=O)sc2c1	-	14	-	-	-	-
Cn1ccnc1C(=O)c1cc(SCC(=O)NC2CC2)nc2ccccc12	-	-	-	-	-	-
O=C(O)CCc1ccc(S(=O)(=O)Nc2cc(C(F)(F)F)ccc2N2CCCC2)cc1	-	-	-	-	.	-
COc1ccc(NCc2nnc(-c3ccccc3)o2)cc1	-	-	-	-	.	-
COc1ccc(C(=O)Nc2ccc(NC(=O)c3cc(OC)c(OC)c(OC)c3)cn2)cc1	-	-	-	-	.	-
COC(=O)c1c(NC(=O)COC(=O)c2ccc(O)cc2)sc2c1CCCCC2	-	18	-	-	-	-
COc1ccc(-c2cc(-c3ccc(C)cc3)n[nH]2)c(O)c1	-	30.8	-	-	.	-
COc1ccc(C(=O)n2nc(-c3ccccc3)nc2SC)cc1	.	17.4	.	-	-	-
CCCc1c(C(=O)N/N=C/c2cccc(OCc3ccc(F)cc3)c2)nnn1-c1nonc1N	-	35	-	-	.	-
CCOc1ccc(C(=O)N(c2ccccn2)C2CCCCC2)cc1	-	-	-	-	-	-
COc1cc(/C=C2/NC(=O)NC2=O)cc(Br)c1OCc1ccccc1	-	-	-	-	94	-
CCC(CC)C(=O)Nc1ccc(Nc2ccccc2)cc1	-	-	-	-	-	-
Cc1nnsc1S(=O)c1ccc(Cl)cc1 (centres undefined)	-	-	-	-	.	-
Cc1cc2[nH]c3c(c[n+](C)c4ccccc34)c2cc1C	-	-	-	-	-	-
COc1ccc(NC(=S)NCCc2c[nH]c3ccccc23)cc1	-	26.1	-	-	-	-
O=C1Nc2ccccc2C12OCC(COc1ccc(Cl)cc1)O2 (centres undefined)	-	-	-	-	80	-
COc1ccc(-c2nc(NC(=O)Cn3c(=O)oc4ccccc43)sc2C)cc1	-	-	-	-	-	-
Nc1cc(-c2ccc(Cl)cc2)nn1S(=O)(=O)c1cccc2nsnc12	-	19	-	-	80	-
SMILES	UPR XBP1 act	NR3A LBD binder	CHOP UPR activ	aDG glyco act	CHOP inhibitor	MPTP inh
CCCc1nc(SCC(=O)c2ccccc2)c2c(=O)n(C)c(=O)n(C)c2n1	-	-	-	-	74	-
CCCCCNC(=O)c1[nH]c(C(F)(F)F)nc1-c1ccccc1	.	.	.	-	.	-
CCCc1c(C(=O)N/N=C/C(C)=C/c2ccccc2)nnn1-c1nonc1N	-	34	-	-	.	-
Cc1ccc2cc(C#N)c(N3CCCN(S(=O)(=O)c4ccccc4)CC3)nc2c1C	-	11.1	-	-	.	-
Oc1ccc(COCc2ccccc2)c2cccnc12	-	-	74	-	.	-
C=CCNC(=O)c1onc(CSc2cccc(C)c2)c1C(=O)O	-	13	-	-	-	-
CCC(C(=O)OCC(=O)N1C(C)CCCC1C)c1ccccc1 (centres undefined)	-	-	-	-	.	-
CCCC1(c2ccccc2)NC(=O)N(CC(=O)Nc2sc(-c3ccccc3)cc2C(=O)OCC)C1=O (centres undefined)	-	-	-	-	85	-
CCOC(=O)C1=C(c2ccccc2)NC(SC)=C(C#N)C1c1ccco1 (centres undefined)	-	-	-	-	-	-
c1ccc(-c2ccc3ccccc3n2)cc1	-	32	-	-	.	-
CCCC(=O)OCCNc1cc(Sc2nccn2C)c2nonc2c1[N+](=O)[O-]	.	-	.	-	108	-
Cc1nn(Cc2ccccc2)c(Cl)c1/C=N/NC(=O)CNc1cccc(C(F)(F)F)c1	-	27	-	-	94	-
N#Cc1c(NCCCO)nc(-c2ccccc2)c2c1CCCC2	-	-	-	-	78	-
COc1ccc(C(C)(O)c2nc(-c3cccc(C(C)C)c3)cs2)cc1 (centres undefined)	.	.	.	-	.	-
C=CCn1nnnc1SCC(=O)Nc1cccc(C(F)(F)F)c1	-	16	-	-	.	-
CC1(C(=O)NS(=O)(=O)c2ccc(F)cc2F)CCN1C(=O)Cc1ccc(Cl)cc1Cl (centres undefined)	.	.	.	-	.	-
CC(=O)/C=C\c1ccccc1OC(=O)c1cc2ccccc2oc1=O	-	-	-	-	.	-
Cc1c(Cl)cccc1NC(=O)Nc1ccccc1C(N)=O	-	-	-	-	-	-
CC(C)CC(C(=O)NC1CCCC1)N(Cc1ccc2c(c1)OCO2)C(=O)c1snc(C(N)=O)c1N (centres undefined)	-	-	-	-	81	-
O=[N+]([O-])c1cc(S(=O)(=O)Nc2ccccc2)ccc1NCc1cccnc1	-	-	-	-	-	-
COc1ccc(-c2csc(NC(=S)NC(=O)c3ccccc3)n2)cc1Br	-	40	-	-	-	-
Cc1noc(C)c1COc1ccc(C(=O)OCC(=O)Nc2ccc(C(=O)N(C)C)cc2)cc1	-	-	-	-	.	-
O=C(Nc1ccncc1)c1ccc(Br)cc1	-	-	-	-	.	-
Cc1ccc(S(=O)(=O)c2c(C)nn(-c3ccccc3)c2OC(=O)c2ccc(Br)o2)cc1	.	-	.	-	-	-
c1ccc(Nc2nc(-c3cccnc3)cs2)nc1	-	34	-	-	-	-
CCN(Cc1ccccc1)c1ccc(/C=N/N=C(N)N)cc1	-	-	-	-	77	-
